According to ChEMBL document CHEMBL1629560, “Gain-of-function mutations in the transcription factor MRR1 are responsible for overexpression of the MDR1 efflux pump in fluconazole-resistant Candida dubliniensis strains” (2008):
Converted amounts (≈) assume the structure as drawn.

How the values were obtained:
Candida albicans [1] = assay: Antimicrobial activity against Candida albicans harboring MRR1 CD51-2B mutant gene by microdilution method
Candida dubliniensis [2] = assay: Antimicrobial activity against Candida dubliniensis harboring MRR1 CD57B mutant gene by microdilution method; assay type: functional
Method in brief: (§1)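 MRR1 alleles were expressed from the ADH1 promoter as single-copy integrations in C. albicans SC5314 mrr1Δ mutants, selected with nourseothricin. Broth microdilution was run in HR medium with NaHCO3 and 0.2 M phosphate buffer (pH 7.2), using serial twofold dilutions. Starting assay concentrations were fluconazole 200 μg/ml, cerulenin 50 μg/ml and brefeldin A 200 μg/ml.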

Candida dubliniensis [3] = assay: Antimicrobial activity against Candida dubliniensis harboring MRR1 CM2 mutant gene by microdilution method; assay type: functional
Method in brief: as §1

Candida dubliniensis [4] = assay: Antimicrobial activity against Candida dubliniensis harboring MRR1 CD57 mutant gene by microdilution method; assay type: functional
Method in brief: as §1

Candida albicans [5] = assay: Antimicrobial activity against Candida albicans harboring MRR1 CD57A mutant gene by microdilution method
Candida albicans [6] = assay: Antimicrobial activity against Candida albicans harboring MRR1 CD51-2A mutant gene by microdilution method
Candida albicans [7] = assay: Antimicrobial activity against Candida albicans harboring P683S mutation in MRR1F5 gene by microdilution method
Candida dubliniensis [8] = assay: Antimicrobial activity against Candida dubliniensis harboring MRR1 CM1 mutant gene by microdilution method; assay type: functional
Method in brief: as §1

Candida albicans [9] = assay: Antimicrobial activity against wild-type Candida albicans SC5314 by microdilution method; assay type: functional
Method in brief: (§2)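 Broth microdilution was run in HR medium with NaHCO3 and 0.2 M phosphate buffer (pH 7.2), using serial twofold dilutions. Starting assay concentrations were fluconazole 200 μg/ml, cerulenin 50 μg/ml and brefeldin A 200 μg/ml. Fluconazole stock was prepared in water; cerulenin and brefeldin A stocks were in DMSO. Strains were kept at −80°C and subcultured on YPD at 30°C.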

Candida albicans [10] = assay: Antimicrobial activity against Candida albicans harboring MRR1 gene by microdilution method; assay type: functional
Method in brief: as §1

Candida albicans [11] = assay: Antimicrobial activity against mrr1-deficient Candida albicans by microdilution method; assay type: functional
Method in brief: as §2

Row | Compound | MIC (Candida albicans [1]) | MIC (Candida dubliniensis [2]) | MIC (Candida dubliniensis [3]) | MIC (Candida dubliniensis [4]) | MIC (Candida albicans [5]) | MIC (Candida albicans [6]) | MIC (Candida albicans [7]) | MIC (Candida dubliniensis [8]) | MIC (Candida albicans [9]) | MIC (Candida albicans [10]) | MIC (Candida albicans [11])
1 | C[C@H]1CCC/C=C/[C@@H]2C[C@H](O)C[C@H]2[C@H](O)/C=C/C(=O)O1 [BREFELDIN A] | 3.13 µg/mL (≈ 11.2 µM) | 12.5 µg/mL (≈ 44.6 µM) | 12.5 µg/mL (≈ 44.6 µM) | 1.56 µg/mL (≈ 5.56 µM) | 12.5 µg/mL (≈ 44.6 µM) | 12.5 µg/mL (≈ 44.6 µM) | 25 µg/mL (≈ 89.2 µM) | 1.56 µg/mL (≈ 5.56 µM) | 1.56 µg/mL (≈ 5.56 µM) | 1.56 µg/mL (≈ 5.56 µM) | 1.56 µg/mL (≈ 5.56 µM)
2 | C/C=C/C/C=C/CCC(=O)[C@H]1O[C@H]1C(N)=O [CERULENIN] | 0.78 µg/mL (≈ 3.49 µM) | 3.13 µg/mL (≈ 14 µM) | 3.13 µg/mL (≈ 14 µM) | 0.2 µg/mL (≈ 0.896 µM) | 3.13 µg/mL (≈ 14 µM) | 3.13 µg/mL (≈ 14 µM) | 6.25 µg/mL (≈ 28 µM) | 0.2 µg/mL (≈ 0.896 µM) | 0.2 µg/mL (≈ 0.896 µM) | 0.2 µg/mL (≈ 0.896 µM) | 0.2 µg/mL (≈ 0.896 µM)
3 | OC(Cn1cncn1)(Cn1cncn1)c1ccc(F)cc1F [FLUCONAZOLE] | 0.39 µg/mL (≈ 1.27 µM) | 0.78 µg/mL (≈ 2.55 µM) | 0.78 µg/mL (≈ 2.55 µM) | 0.1 µg/mL (≈ 0.327 µM) | 0.78 µg/mL (≈ 2.55 µM) | 0.78 µg/mL (≈ 2.55 µM) | 3.13 µg/mL (≈ 10.2 µM) | 0.1 µg/mL (≈ 0.327 µM) | 0.1 µg/mL (≈ 0.327 µM) | 0.1 µg/mL (≈ 0.327 µM) | 0.1 µg/mL (≈ 0.327 µM)
